Test results taken from ChEMBL document CHEMBL1949570, “Quinoline- and isoquinoline-sulfonamide derivatives of LCAP as potent CNS multi-receptor-5-HT1A/5-HT2A/5-HT7 and D2/D3/D4-agents: the synthesis and pharmacological evaluation” (Bioorg Med Chem, 2012).
pKi: −log10 of the molar value. Calls of active or inactive are those of the source. The rule behind the calls is not given here.

Experiments:
Mus musculus [1] = assay: Antidepressant activity in mouse assessed as spontaneous locomotor activity 5 to 20 mg/kg; type: functional, organism-based
Outline: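 Swiss albino mice given the forced swim doses ip 30 min before; placed individually in cages and channel crossings counted from 2 to 6 min with a multichannel activity monitor, matching the swim test observation period.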

Mus musculus [2] = assay: Antidepressant activity in Swiss albino mouse assessed as reduction in immobility time at 5 to 20 mg/kg measured for 4 mins by forced swim test; type: functional; design: scale not given: the % may be the effect or the level left; settings: dose mg/kg 5-20
Outline: (§1)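 Porsolt forced swim in male Swiss albino mice. Drugs ip (10 ml/kg; 1% Tween 80 suspension, imipramine in water) 30 min before. Cylinder 25 cm high, 10 cm diameter, 6 cm water at 23–25 °C, 6 min session; immobility scored over final 4 min. 5–10 mice/dose; one-way ANOVA with Bonferroni.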

Mus musculus [3] = assay: […] activity in ip dosed Swiss albino mouse assessed as inhibition of DOI-induced head twitches administered 20 mins before DOI challenge measured for 20 mins; type: functional; settings: for ED50: read-out: ID50 (the source's name)
[4] = molecular target: T1, 5-hydroxytryptamine receptor 7 (Homo sapiens, UniProt P34969); assay: Displacement of [3H]5-CT form human cloned 5HT7 receptor expressed in human HEK293 cells by liquid scintillation counter; type: cell-based
Outline: (§2)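 Competition binding. 5-HT1A: rat hippocampus, [3H]-8-OH-DPAT. 5-HT2A: rat cortex, [3H]-ketanserin. D2: rat striatum, [3H]-spiperone. 5-HT6: human receptor stably in HEK293, [3H]-LSD. 5-HT7: human receptor stably in HEK293, [3H]-5-CT. Vacuum filtration on GF/B filters, ice-cold washes, scintillation counting.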

[5] = molecular target: 5-hydroxytryptamine receptor 6 (Homo sapiens, UniProt P50406); assay: Displacement of [3H]-LSD from human full length cloned 5HT6 receptor expressed in human HEK293 cells by liquid scintillation counter; type: cell-based; outline: as §2
[6] = molecular target: T2, 5-hydroxytryptamine receptor 1A (Rattus norvegicus, UniProt P19327); assay: Displacement of [3H]8-OH-DPAT from rat hippocampus 5-HT1A receptor by liquid scintillation counter; type: tissue-based; outline: as §2
T2 sequence (P19327 whole entry): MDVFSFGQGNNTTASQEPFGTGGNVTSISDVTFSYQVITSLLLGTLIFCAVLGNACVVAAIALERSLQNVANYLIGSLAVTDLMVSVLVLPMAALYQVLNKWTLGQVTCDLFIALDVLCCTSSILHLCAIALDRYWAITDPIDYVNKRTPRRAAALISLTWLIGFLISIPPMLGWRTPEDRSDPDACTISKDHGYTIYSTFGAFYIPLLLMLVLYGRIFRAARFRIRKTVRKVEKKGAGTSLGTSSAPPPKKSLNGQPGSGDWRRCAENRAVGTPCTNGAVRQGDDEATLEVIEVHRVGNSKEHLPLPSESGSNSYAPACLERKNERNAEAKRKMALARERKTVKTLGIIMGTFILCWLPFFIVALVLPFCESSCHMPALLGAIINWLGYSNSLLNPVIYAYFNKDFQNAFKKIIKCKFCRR

[7] = molecular target: 5-hydroxytryptamine receptor 2A (Rattus norvegicus, UniProt P14842); assay: Displacement of [3H]Ketanserin from rat cortex 5-HT2A receptor by liquid scintillation counter; outline: as §2
Mus musculus [8] = assay: Antipsychotic activity in CD1 mouse assessed as reduction in spontaneous locomotor activity measuring number of crossings at 10 to 30 mg/kg every 5 mins for 1 hr; type: functional, organism-based
Outline: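 Male CD-1 mice; compound or reference ip 30 min before test plus vehicle. After 30 min habituation in individual cages, crossings counted over 1 h, recorded every 5 min; mean ± SEM; one-way ANOVA, Bonferroni.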

Mus musculus [9] = assay: Antipsychotic activity in CD1 mouse assessed as inhibition of MK-801-induced hyperactivity measuring number of crossings at 5 to 30 mg/kg measured every 5 mins for 1 hr; type: functional, organism-based
Outline: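 Male CD-1 mice; test compound ip 30 min before, MK-801 0.2 mg/kg (in water) ip 15 min before testing. After 30 min habituation, crossings counted for 60 min, recorded every 5 min. 5–10 mice/group; mean ± SEM; one-way ANOVA, Bonferroni versus vehicle + MK-801.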

Rattus norvegicus [10] = assay: Anxiolytic activity in Wistar rat assessed as increase in Y ambulations at 2.5 mg/kg for 5 mins by general locomotor activity test; type: functional, organism-based; design: dose 2.5 mg/kg
Rattus norvegicus [11] = assay: Anxiolytic activity in Wistar rat assessed as increase in total distance at 2.5 mg/kg for 5 mins by general locomotor activity test; type: functional, organism-based; design: dose 2.5 mg/kg
Rattus norvegicus [12] = assay: Anxiolytic activity in Wistar rat assessed as increase in open arm entries at 10 mg/kg after 5 mins by plus-maze test (reference value: 23.1 +/- […]); type: functional
Rattus norvegicus [13] = assay: Anxiolytic activity in Wistar rat assessed as increase in open arm entries at 5 mg/kg after 5 mins by plus-maze test (reference value: 23.1 +/- […]); type: functional
Rattus norvegicus [14] = assay: Anxiolytic activity in Wistar rat assessed as increase in open arm entries at 2.5 mg/kg after 5 mins by plus-maze test (reference value: 23.1 +/- […]); type: functional
Rattus norvegicus [15] = assay: Anxiolytic activity in Wistar rat assessed as increase in time spent in open arms at 10 mg/kg after 5 mins by plus-maze test (reference value: 7.9 +/- 1.4 %); type: functional
Rattus norvegicus [16] = assay: Anxiolytic activity in Wistar rat assessed as increase in time spent in open arms at 5 mg/kg after 5 mins by plus-maze test (reference value: 7.9 +/- 1.4 %); type: functional
Rattus norvegicus [17] = assay: Anxiolytic activity in Wistar rat assessed as increase in time spent in open arms at 2.5 mg/kg after 5 mins by plus-maze test (reference value: 7.9 +/- 1.4 %); type: functional
Mus musculus [18] = assay: Antidepressant activity in Swiss albino mouse assessed as reduction in immobility time at 20 mg/kg measured for 4 mins by forced swim test; type: functional; outline: as §1
Mus musculus [19] = assay: Antidepressant activity in Swiss albino mouse assessed as reduction in immobility time at 10 mg/kg measured for 4 mins by forced swim test; type: functional; outline: as §1
Mus musculus [20] = assay: […] activity in Swiss albino mouse assessed as inhibition of apomorphine-induced climbing behavior administered 10 mins before apomorphine challenge measured for 2 mins; type: functional
Outline: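 Male Swiss albino mice; compounds ip in 1% Tween 80 suspension, 10 min before apomorphine 3 mg/kg. Climbing time (2–4 paws on bar wall) recorded for 2 min starting 20 min after apomorphine.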

[21] = molecular target: T1, 5-hydroxytryptamine receptor 7; assay: Antagonist activity at human cloned 5HT7 receptor expressed in human CHO cells assessed as adenylate cyclase activity by cAMP accumulation assay; type: functional, cell-based
Outline: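 CHO cells stably expressing human 5-HT7 receptor; intracellular cAMP (adenylate cyclase) measured, expressed as % of maximal effect of 300 nM serotonin. Compounds tested at 5 concentrations spanning 10^-4–10^-9 in antagonist mode. KB from IC50 by modified Cheng–Prusoff, KB = IC50/(1+A/EC50A), A = reference agonist concentration.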

[22] = molecular target: T3, D(4) dopamine receptor (Homo sapiens) (UniProt P21917); assay: Displacement of [3H]-methylspiperone from human cloned dopamine D4 receptor expressed in HEK293 cells at 10 '-6 M by liquid scintillation counter; type: cell-based
T3 sequence (whole entry): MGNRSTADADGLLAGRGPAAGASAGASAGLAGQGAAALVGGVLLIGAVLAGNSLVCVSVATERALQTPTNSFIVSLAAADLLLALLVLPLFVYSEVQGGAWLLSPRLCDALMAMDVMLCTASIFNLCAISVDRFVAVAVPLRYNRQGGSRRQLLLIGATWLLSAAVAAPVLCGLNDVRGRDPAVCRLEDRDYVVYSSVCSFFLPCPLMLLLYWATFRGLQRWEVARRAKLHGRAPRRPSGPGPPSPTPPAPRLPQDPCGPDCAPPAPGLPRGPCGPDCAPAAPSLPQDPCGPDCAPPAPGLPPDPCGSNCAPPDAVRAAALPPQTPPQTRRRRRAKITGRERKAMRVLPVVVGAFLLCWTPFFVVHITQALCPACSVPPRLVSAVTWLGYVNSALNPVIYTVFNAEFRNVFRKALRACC

[23] = molecular target: T3, D(4) dopamine receptor (Homo sapiens); assay: Displacement of [3H]-methylspiperone from human cloned dopamine D4 receptor expressed in HEK293 cells at 10 '-7 M by liquid scintillation counter; type: cell-based
[24] = molecular target: D(3) dopamine receptor (Homo sapiens) (UniProt P35462); assay: Displacement of [3H]-methylspiperone from human cloned dopamine D3 receptor expressed in HEK293 cells at 10 '-6 M by liquid scintillation counter; type: cell-based
[25] = molecular target: D(3) dopamine receptor (Homo sapiens) (UniProt P35462); assay: Displacement of [3H]-methylspiperone from human cloned dopamine D3 receptor expressed in HEK293 cells at 10 '-7 M by liquid scintillation counter; type: cell-based
D(2) dopamine receptor = D(2) dopamine receptor (Rattus norvegicus, UniProt P61169); assay: Displacement of [3H]-spiperone from rat striatum dopamine D2 receptor by liquid scintillation counter; outline: as §2
[26] = Selectivity ratio of compound Ki for rat hippocampus 5-HT1A receptor to human 5HT7 receptor; type: tissue-based
Outline: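 Ratio of Ki values from competition binding: rat hippocampus 5-HT1A with [3H]-8-OH-DPAT versus human 5-HT7 in HEK293 with [3H]-5-CT; Ki by Cheng–Prusoff from 7–9 concentrations in triplicate.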

T1 sequence (P34969 whole entry): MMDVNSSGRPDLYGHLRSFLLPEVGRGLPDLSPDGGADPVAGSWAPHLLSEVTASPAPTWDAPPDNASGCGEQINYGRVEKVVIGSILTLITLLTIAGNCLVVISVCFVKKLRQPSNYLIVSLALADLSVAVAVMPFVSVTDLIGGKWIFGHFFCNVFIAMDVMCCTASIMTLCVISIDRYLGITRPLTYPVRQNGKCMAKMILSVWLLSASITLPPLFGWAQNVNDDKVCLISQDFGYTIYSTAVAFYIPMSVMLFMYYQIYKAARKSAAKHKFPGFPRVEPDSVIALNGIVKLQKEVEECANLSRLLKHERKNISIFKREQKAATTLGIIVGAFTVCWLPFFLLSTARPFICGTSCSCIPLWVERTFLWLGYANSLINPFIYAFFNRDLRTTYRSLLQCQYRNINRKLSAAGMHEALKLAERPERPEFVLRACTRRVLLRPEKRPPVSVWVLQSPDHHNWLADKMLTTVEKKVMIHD
5-hydroxytryptamine receptor 6, sequence (P50406 whole entry): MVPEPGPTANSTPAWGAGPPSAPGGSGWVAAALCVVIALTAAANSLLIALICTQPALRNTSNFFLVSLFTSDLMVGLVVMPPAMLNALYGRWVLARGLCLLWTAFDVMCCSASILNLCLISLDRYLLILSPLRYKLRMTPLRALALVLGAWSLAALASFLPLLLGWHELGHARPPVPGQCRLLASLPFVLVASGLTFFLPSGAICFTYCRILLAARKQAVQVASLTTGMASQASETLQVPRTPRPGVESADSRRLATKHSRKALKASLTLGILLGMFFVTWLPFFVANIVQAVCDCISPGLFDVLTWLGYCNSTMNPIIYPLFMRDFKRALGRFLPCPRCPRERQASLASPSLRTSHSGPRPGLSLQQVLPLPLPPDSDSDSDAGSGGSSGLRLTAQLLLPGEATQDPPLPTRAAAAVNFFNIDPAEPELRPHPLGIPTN
5-hydroxytryptamine receptor 2A, sequence (P14842 whole entry): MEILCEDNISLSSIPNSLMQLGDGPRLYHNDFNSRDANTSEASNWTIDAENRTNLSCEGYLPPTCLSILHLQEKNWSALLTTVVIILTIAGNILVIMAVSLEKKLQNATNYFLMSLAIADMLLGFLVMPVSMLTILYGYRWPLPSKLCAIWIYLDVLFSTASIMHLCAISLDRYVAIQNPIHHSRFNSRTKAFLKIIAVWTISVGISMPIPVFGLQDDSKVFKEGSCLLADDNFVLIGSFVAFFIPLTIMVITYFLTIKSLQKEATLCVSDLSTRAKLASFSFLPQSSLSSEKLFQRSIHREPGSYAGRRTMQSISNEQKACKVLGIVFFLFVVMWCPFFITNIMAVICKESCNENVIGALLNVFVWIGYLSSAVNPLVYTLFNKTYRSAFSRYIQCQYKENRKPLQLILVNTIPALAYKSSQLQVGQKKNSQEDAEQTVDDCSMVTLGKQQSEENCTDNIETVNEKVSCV
D(3) dopamine receptor (Homo sapiens), sequence (P35462 whole entry): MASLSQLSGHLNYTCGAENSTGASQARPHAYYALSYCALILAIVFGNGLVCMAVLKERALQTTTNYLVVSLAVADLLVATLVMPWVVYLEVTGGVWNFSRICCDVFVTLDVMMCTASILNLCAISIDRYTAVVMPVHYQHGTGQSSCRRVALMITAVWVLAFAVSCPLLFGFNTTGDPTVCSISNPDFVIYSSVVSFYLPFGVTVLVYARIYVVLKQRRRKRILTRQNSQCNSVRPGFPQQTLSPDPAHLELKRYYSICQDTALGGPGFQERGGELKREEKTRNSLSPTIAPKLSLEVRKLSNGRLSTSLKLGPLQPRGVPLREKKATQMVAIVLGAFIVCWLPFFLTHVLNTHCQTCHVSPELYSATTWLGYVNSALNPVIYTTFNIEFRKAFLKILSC
D(2) dopamine receptor, sequence (P61169 whole entry): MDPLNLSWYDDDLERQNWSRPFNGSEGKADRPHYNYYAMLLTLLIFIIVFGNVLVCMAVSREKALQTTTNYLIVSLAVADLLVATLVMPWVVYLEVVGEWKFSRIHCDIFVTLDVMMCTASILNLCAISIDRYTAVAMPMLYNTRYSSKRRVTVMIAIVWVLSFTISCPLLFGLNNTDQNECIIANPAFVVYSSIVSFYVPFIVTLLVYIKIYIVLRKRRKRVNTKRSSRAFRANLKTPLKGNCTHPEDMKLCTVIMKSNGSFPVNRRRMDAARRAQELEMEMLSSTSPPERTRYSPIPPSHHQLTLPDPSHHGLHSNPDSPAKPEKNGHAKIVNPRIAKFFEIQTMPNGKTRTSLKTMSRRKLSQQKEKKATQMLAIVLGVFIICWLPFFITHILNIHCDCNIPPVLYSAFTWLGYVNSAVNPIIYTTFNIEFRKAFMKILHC

Cl.O=S(=O)(NCCCCN1CCN(c2cccc(Cl)c2)CC1)c1cnc2ccc(Cl)cc2c1
Activity (Mus musculus [1]): inactive | Activity (Mus musculus [2]): 44% | inhibition (Mus musculus [3]): Dose-dependent effect | ED50 (Mus musculus [3]): 4.75 mg/kg | pKi [4]: 7.06 | pKi [5]: 6.81 | pKi [6]: 6.68 | pKi [7]: 7.25

Cl.O=S(=O)(c1cncc2ccccc12)N1CCC(CCN2CCN(c3ccc(Cl)cc3)CC2)CC1
Activity (Mus musculus [8]): inactive | inhibition (Mus musculus [9]): Active | Activity (Rattus norvegicus [10]): Active | Activity (Rattus norvegicus [11]): Active | Activity (Rattus norvegicus [12]): 40.3% | Activity (Rattus norvegicus [13]): 32.9% | Activity (Rattus norvegicus [14]): 36.4% | Activity (Rattus norvegicus [15]): 29.3% | Activity (Rattus norvegicus [16]): 19.4% | Activity (Rattus norvegicus [17]): 25% | Activity (Mus musculus [18]): Active | Activity (Mus musculus [19]): Active | inhibition (Mus musculus [20]): Dose-dependent effect | ED50 (Mus musculus [20]; read-out: ID50 (the source's name)): 25.5 mg/kg | inhibition (Mus musculus [3]): Dose-dependent effect | ED50 (Mus musculus [3]): 20.3 mg/kg | Kb [21]: 90 nM | inhibition [22]: 98% | inhibition [23]: 70% | inhibition [24]: 93% | inhibition [25]: 67% | pKi (D(2) dopamine receptor): 7.22 | Ratio Ki [26]: 68 | pKi [4]: 7.33 | pKi [5]: 4.78 | pKi [6]: 5.49 | pKi [7]: 7.23
